Assays:
RM-1 cells [1] = test: Mitochondrial membrane potential assay; format: cell-based, mouse; settings: green = low potential
Outline: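 Cells were stained with JC-1 working solution at 37 ℃ for 20 min, washed twice in cold JC-1 buffer and imaged by confocal microscopy (red aggregates, green monomers). Depolarization was quantified in ImageJ. For flow cytometry, cells seeded at 5 × 10⁴/well were trypsinised before staining. Untreated cells were the control.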

RM-1 cells [2] = test: MTT cytotoxicity assay against RM-1 cells; format: cell-based, mouse; settings: for effect of GSP on the sensitivity of cells to the drug: GSP at an ineffective concentration of 0.5 μmol/L
Outline: (§1)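 Cells were seeded at 2 × 10³ per well and grown for 12 h at 37 ℃, 5% CO₂. RM-1, 4T1 and L02 were kept in RPMI 1640 with 10% FBS; 3T3 in DMEM/F-12 with 10% FBS. […] MTT (5 mg/mL stock) was added for 4 h, formazan was dissolved in DMSO, and absorbance was read at 492 nm.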

RM-1 prostate tumor [3] = test: In vivo antitumor efficacy, RM-1 prostate tumor-bearing C57BL/6 mice; design: species or system mouse; settings: 4 mg/kg CTX equivalent and/or 7.5 mg/kg GSP equivalent, i.v., every three days, three injections
3T3 cells = test: MTT cytotoxicity assay against 3T3 cells; format: cell-based, mouse
Outline: as §1

RM-1 prostate tumor [4] = test: GSP-rendered ultra-low-dose chemotherapeutic window in vivo; design: species or system mouse; settings: five injections
Outline: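 Male C57BL/6 mice were given 5 × 10⁶ RM-1 cells in 100 μL PBS subcutaneously in the right rear flank. […] Dosing was i.v. every other day, five injections. Tumor volume and body weight were recorded daily. Blood was taken one day after the last dose; organs were taken for H&E.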

RM-1 cells [5] = test: Live/dead cell co-staining; format: cell-based, mouse; settings: 100 nmol/L CTX equivalent and/or 300 nmol/L GSP equivalent, 24 h
Outline: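 RM-1 cells were seeded on coverslips at 5 × 10⁴ cells/well and grown for 12 h. […] Cells were stained with Calcein-AM (live) and PI (dead) for 30 min and imaged by confocal microscopy. Untreated cells were the control.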

testosterone = test: Serum testosterone; format: in vivo, mouse; settings: 4 mg/kg CTX equivalent and/or 7.5 mg/kg GSP equivalent, three injections
L02 cells = test: MTT cytotoxicity assay against L02 cells; format: cell-based, human
Outline: as §1

Bcl-2 = test: Western blotting of Bcl-2 in RM-1 cells; format: cell-based, mouse; settings: 10 nmol/L CTX equivalent and/or 30 nmol/L GSP equivalent, 40 h
4T1 cells = test: MTT cytotoxicity assay against 4T1 cells; format: cell-based, mouse; settings: 48 h
Outline: as §1

[6] = 14.9 mg/kg GSP equivalent, i.v.

## CO[C@H]1C(=O)[C@]2(C)[C@@H](OC)C[C@H]3OC[C@@]3(OC(C)=O)[C@H]2[C@H](OC(=O)c2ccccc2)[C@]2(O)C[C@H](OC(=O)[C@H](O)[C@@H](NC(=O)OC(C)(C)C)c3ccccc3)C(C)=C1C2(C)C [CTX, Cabazitaxel]
RM-1 cells [1]
  mitochondrial membrane potential change (JC-1 fluorescence, in words): green fluorescence signals were significantly enhanced
RM-1 cells [2]; 0.5 μmol/L GSP
  reduction in IC50 values in the presence of GSP: ≥ 100 fold
RM-1 cells [2]
  effect of GSP on the sensitivity of cells to the drug: dramatically augmented
RM-1 prostate tumor [3]
  antitumor activity (tumor growth): moderate antitumor activity
3T3 cells; 500 nmol/L GSP
  effect of GSP on the cytotoxicity of the drug: little effect
RM-1 prostate tumor [4]; CTX dose gradient 1–8 mg/kg
  body weight: dramatic weight loss
  hepatorenal function indicators and whole blood indexes: abnormalities in hepatorenal function indicators and pancytopenia
RM-1 prostate tumor [4]; high doses 4, 6 and 8 mg/kg CTX equivalent, i.v.
  toxicity (weight loss, death): serious toxic side effects
RM-1 prostate tumor [4]; low doses 1 and 2 mg/kg CTX equivalent, i.v.
  anti-tumor effects: negligible anti-tumor effects
RM-1 cells [5]
  cell death in live/dead staining: only a small portion of cells
testosterone
  serum testosterone: no change in serum testosterone
L02 cells; 500 nmol/L GSP
  effect of GSP on the cytotoxicity of the drug: little effect

## N.N.[Cl][Pt][Cl] [DDP, cisplatin]
RM-1 cells [2]
  effect of GSP on the sensitivity of cells to the drug: dramatically augmented

## COc1cccc2c1C(=O)c1c(O)c3c(c(O)c1C2=O)C[C@@](O)(C(=O)CO)C[C@@H]3O[C@H]1C[C@H](N)[C@H](O)[C@H](C)O1 [DOX, doxorubicin]
RM-1 cells [2]
  effect of GSP on the sensitivity of cells to the drug: dramatically augmented

## CC(=O)O[C@@]12CO[C@@H]1C[C@H](O)[C@@]1(C)C(=O)[C@H](O)C3=C(C)[C@@H](OC(=O)[C@H](O)[C@@H](NC(=O)OC(C)(C)C)c4ccccc4)C[C@@](O)([C@@H](OC(=O)c4ccccc4)[C@H]21)C3(C)C [DTX, docetaxel]
RM-1 cells [2]
  effect of GSP on the sensitivity of cells to the drug: dramatically augmented

## Nc1ccn([C@@H]2O[C@H](CO)[C@@H](O)C2(F)F)c(=O)n1 [GEM, gemcitabine]
RM-1 cells [2]
  effect of GSP on the sensitivity of cells to the drug: dramatically augmented

## Cc1cc2c(C(C)C)c(O)c(O)c(C=O)c2c(O)c1-c1c(C)cc2c(C(C)C)c(O)c(O)c(C=O)c2c1O [GSP, Gossypol]
RM-1 cells [1]
  mitochondrial membrane potential change (JC-1 fluorescence, in words): negligible impact
RM-1 cells [2]; MTT, 48 h
  cytotoxicity (in words): almost no cytotoxicity
RM-1 prostate tumor [3]
  antitumor activity (tumor growth): moderate antitumor activity
3T3 cells; MTT, 48 h
  cytotoxicity (in words): almost no cytotoxicity
RM-1 prostate tumor [4]; [6]
  antitumor effects: moderate antitumor effects
  body weight of tumor-bearing mice: decreased significantly
  liver tissue sections (H&E): some degree of liver injury
RM-1 cells [5]
  cell death in live/dead staining: only a small portion of cells
Bcl-2
  expression of Bcl-2 protein: significantly down-regulated the expression of Bcl-2
4T1 cells
  cytotoxicity (in words): almost no cytotoxicity
L02 cells; MTT, 48 h
  cytotoxicity (in words): almost no cytotoxicity

## O=C1[O][Pt]2([NH][C@@H]3CCCC[C@H]3[NH]2)[O]C1=O [OXP, oxaliplatin]
RM-1 cells [2]
  effect of GSP on the sensitivity of cells to the drug: dramatically augmented

From PMC12254776 (Acta Pharmaceutica Sinica. B, 2025)
